# Data taken from ChEMBL document CHEMBL4118033, “Total Synthesis, Configuration Assignment, and Cytotoxic Activity Evaluation of Protulactone A” (J Nat Prod, 2017).
# Active and inactive are the calls of the source. No cut-off for these calls is given here.
# Tests used:
# Assay type in all cases: functional, cell-based
# NCI-H23 = assay: Antiproliferative activity against human NCI-H23 cells at 10 uM incubated for 48 hrs by sulforhodamine B assay
# Summary of the method: (§1)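 Run by the NCI Developmental Therapeutics Program (Division of Cancer Treatment and Diagnosis) as part of the NCI60 human tumour cell line panel screen. Each compound was tested at a single dose of 10 μM. Results are reported as one-dose mean graphs.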
# OVCAR-8 = assay: Antiproliferative activity against human OVCAR8 cells at 10 uM incubated for 48 hrs by sulforhodamine B assay; summary of the method: as §1
# M14 = assay: Antiproliferative activity against human M14 cells at 10 uM incubated for 48 hrs by sulforhodamine B assay; summary of the method: as §1
# SNB-75 = assay: Antiproliferative activity against human SNB75 cells at 10 uM incubated for 48 hrs by sulforhodamine B assay
# Summary of the method: (§2)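 Run by the NCI Developmental Therapeutics Program (Division of Cancer Treatment and Diagnosis) as part of the NCI60 human tumour cell line panel. Each compound was tested in vitro at a single dose of 10 μM, and the data are reported as one-dose mean graphs across the panel.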
# NCI-H226 = assay: Antiproliferative activity against human NCI-H226 cells at 10 uM incubated for 48 hrs by sulforhodamine B assay; summary of the method: as §1
# RPMI-8226 = assay: Antiproliferative activity against human RPMI8226 cells at 10 uM incubated for 48 hrs by sulforhodamine B assay; summary of the method: as §1
# MCF7 = assay: Antiproliferative activity against human MCF7 cells at 10 uM incubated for 48 hrs by sulforhodamine B assay; summary of the method: as §1
# OVCAR-3 = assay: Antiproliferative activity against human OVCAR3 cells at 10 uM incubated for 48 hrs by sulforhodamine B assay; summary of the method: as §1
# A549 = assay: Antiproliferative activity against human A549/ATCC cells at 10 uM incubated for 48 hrs by sulforhodamine B assay; summary of the method: as §1
# RXF 393 = assay: Antiproliferative activity against human RXF393 cells at 10 uM incubated for 48 hrs by sulforhodamine B assay; summary of the method: as §1
# DU-145 = assay: Antiproliferative activity against human DU145 cells at 10 uM incubated for 48 hrs by sulforhodamine B assay; summary of the method: as §1
# 786-0 = assay: Antiproliferative activity against human 786-0 cells at 10 uM incubated for 48 hrs by sulforhodamine B assay; summary of the method: as §1
# CAKI-1 = assay: Antiproliferative activity against human Caki1 cells at 10 uM incubated for 48 hrs by sulforhodamine B assay; summary of the method: as §1
# Hs-578T = assay: Antiproliferative activity against human Hs 578T cells at 10 uM incubated for 48 hrs by sulforhodamine B assay; summary of the method: as §1
# ACHN = assay: Antiproliferative activity against human ACHN cells at 10 uM incubated for 48 hrs by sulforhodamine B assay; summary of the method: as §1
# SW-620 = assay: Antiproliferative activity against human SW620 cells at 10 uM incubated for 48 hrs by sulforhodamine B assay; summary of the method: as §2
# SK-OV-3 = assay: Antiproliferative activity against human SKOV3 cells at 10 uM incubated for 48 hrs by sulforhodamine B assay; summary of the method: as §1
# COLO 205 = assay: Antiproliferative activity against human COLO205 cells at 10 uM incubated for 48 hrs by sulforhodamine B assay; summary of the method: as §1
# MOLT-4 = assay: Antiproliferative activity against human MOLT4 cells at 10 uM incubated for 48 hrs by sulforhodamine B assay; summary of the method: as §1
# UACC-62 = assay: Antiproliferative activity against human UACC62 cells at 10 uM incubated for 48 hrs by sulforhodamine B assay; summary of the method: as §2
# MDA-MB-468 = assay: Antiproliferative activity against human MDA-MB-468 cells at 10 uM incubated for 48 hrs by sulforhodamine B assay; summary of the method: as §1
# HT-29 = assay: Antiproliferative activity against human HT-29 cells at 10 uM incubated for 48 hrs by sulforhodamine B assay; summary of the method: as §1
# SNB-19 = assay: Antiproliferative activity against human SNB19 cells at 10 uM incubated for 48 hrs by sulforhodamine B assay; summary of the method: as §1
# SK-MEL-5 = assay: Antiproliferative activity against human SK-MEL-5 cells at 10 uM incubated for 48 hrs by sulforhodamine B assay; summary of the method: as §1
# OVCAR-4 = assay: Antiproliferative activity against human OVCAR4 cells at 10 uM incubated for 48 hrs by sulforhodamine B assay; summary of the method: as §1
# U-251 = assay: Antiproliferative activity against human U251 cells at 10 uM incubated for 48 hrs by sulforhodamine B assay; summary of the method: as §2
# HL-60(TB) = assay: Antiproliferative activity against human HL-60(TB) cells at 10 uM incubated for 48 hrs by sulforhodamine B assay
# Summary of the method: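 Tested within the NCI60 cancer cell line panel screen run by the Developmental Therapeutics Program (Division of Cancer Treatment and Diagnosis, National Cancer Institute). Each stereoisomer was given at a single dose of 10 μM. Results are reported as one-dose mean graphs.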
# IGROV-1 = assay: Antiproliferative activity against human IGROV1 cells at 10 uM incubated for 48 hrs by sulforhodamine B assay; summary of the method: as §1
# HCT-116 = assay: Antiproliferative activity against human HCT116 cells at 10 uM incubated for 48 hrs by sulforhodamine B assay; summary of the method: as §1
# HCC 2998 = assay: Antiproliferative activity against human HCC2998 cells at 10 uM incubated for 48 hrs by sulforhodamine B assay; summary of the method: as §1
# Malme-3M = assay: Antiproliferative activity against human MALME-3M cells at 10 uM incubated for 48 hrs by sulforhodamine B assay; summary of the method: as §1
# UO-31 = assay: Antiproliferative activity against human UO31 cells at 10 uM incubated for 48 hrs by sulforhodamine B assay; summary of the method: as §2
# BT-549 = assay: Antiproliferative activity against human BT549 cells at 10 uM incubated for 48 hrs by sulforhodamine B assay; summary of the method: as §1
# SN12C = assay: Antiproliferative activity against human SN12C cells at 10 uM incubated for 48 hrs by sulforhodamine B assay; summary of the method: as §1
# HOP-62 = assay: Antiproliferative activity against human HOP62 cells at 10 uM incubated for 48 hrs by sulforhodamine B assay; summary of the method: as §1
# A498 = assay: Antiproliferative activity against human A498 cells at 10 uM incubated for 48 hrs by sulforhodamine B assay; summary of the method: as §1
# EKVX = assay: Antiproliferative activity against human EKVX cells at 10 uM incubated for 48 hrs by sulforhodamine B assay; summary of the method: as §1
# NCI-H460 = assay: Antiproliferative activity against human NCI-H460 cells at 10 uM incubated for 48 hrs by sulforhodamine B assay; summary of the method: as §1
# SF-295 = assay: Antiproliferative activity against human SF295 cells at 10 uM incubated for 48 hrs by sulforhodamine B assay; summary of the method: as §1
# NCI-H322M = assay: Antiproliferative activity against human NCI-H322M cells at 10 uM incubated for 48 hrs by sulforhodamine B assay; summary of the method: as §1
# HOP-92 = assay: Antiproliferative activity against human HOP92 cells at 10 uM incubated for 48 hrs by sulforhodamine B assay; summary of the method: as §1
# KM12 = assay: Antiproliferative activity against human KM12 cells at 10 uM incubated for 48 hrs by sulforhodamine B assay; summary of the method: as §1
# T47D = assay: Antiproliferative activity against human T47D cells at 10 uM incubated for 48 hrs by sulforhodamine B assay; summary of the method: as §2
# LOX IMVI = assay: Antiproliferative activity against human LOXIMVI cells at 10 uM incubated for 48 hrs by sulforhodamine B assay; summary of the method: as §1
smiles,measurement,setting,value
CC(=O)O[C@H](C)[C@H]1O[C@H]2CC(=O)O[C@H]2[C@@H]1O,Activity,NCI-H23,inactive
same,Activity,OVCAR-8,inactive
same,Activity,M14,inactive
same,Activity,SNB-75,inactive
same,Activity,NCI-H226,inactive
same,Activity,RPMI-8226,inactive
same,Activity,MCF7,inactive
same,Activity,OVCAR-3,inactive
same,Activity,A549,inactive
same,Activity,RXF 393,inactive
same,Activity,DU-145,inactive
same,Activity,786-0,inactive
same,Activity,CAKI-1,inactive
same,Activity,Hs-578T,inactive
same,Activity,ACHN,inactive
same,Activity,SW-620,inactive
same,Activity,SK-OV-3,inactive
same,Activity,COLO 205,inactive
same,Activity,MOLT-4,inactive
same,Activity,UACC-62,inactive
same,Activity,MDA-MB-468,inactive
same,Activity,HT-29,inactive
same,Activity,SNB-19,inactive
same,Activity,SK-MEL-5,inactive
same,Activity,OVCAR-4,inactive
same,Activity,U-251,inactive
same,Activity,HL-60(TB),inactive
same,Activity,IGROV-1,inactive
same,Activity,HCT-116,inactive
same,Activity,HCC 2998,inactive
same,Activity,Malme-3M,inactive
same,Activity,UO-31,inactive
same,Activity,BT-549,inactive
same,Activity,SN12C,inactive
same,Activity,HOP-62,inactive
same,Activity,A498,inactive
same,Activity,EKVX,inactive
same,Activity,NCI-H460,inactive
same,Activity,SF-295,inactive
same,Activity,NCI-H322M,inactive
same,Activity,HOP-92,inactive
same,Activity,KM12,inactive
same,Activity,T47D,inactive
same,Activity,LOX IMVI,inactive
O=C(/C=C/c1ccccc1)O[C@H](c1ccccc1)[C@@H]1O[C@@H]2CC(=O)O[C@@H]2[C@H]1O,Activity,NCI-H23,Active
same,Activity,OVCAR-8,Active
same,Activity,M14,Active
same,Activity,SNB-75,Active
same,Activity,NCI-H226,Active
same,Activity,RPMI-8226,Active
same,Activity,MCF7,Active
same,Activity,OVCAR-3,Active
same,Activity,A549,Active
same,Activity,RXF 393,Active
same,Activity,DU-145,Active
same,Activity,786-0,Active
same,Activity,CAKI-1,Active
same,Activity,Hs-578T,Active
same,Activity,ACHN,Active
same,Activity,SW-620,Active
same,Activity,SK-OV-3,Active
same,Activity,COLO 205,Active
same,Activity,MOLT-4,Active
same,Activity,UACC-62,Active
same,Activity,MDA-MB-468,Active
same,Activity,HT-29,Active
same,Activity,SNB-19,Active
same,Activity,SK-MEL-5,Active
same,Activity,OVCAR-4,Active
same,Activity,U-251,Active
same,Activity,HL-60(TB),Active
same,Activity,IGROV-1,Active
same,Activity,HCT-116,Active
same,Activity,HCC 2998,Active
same,Activity,Malme-3M,Active
same,Activity,UO-31,Active
same,Activity,BT-549,Active
same,Activity,SN12C,Active
same,Activity,HOP-62,Active
same,Activity,A498,Active
same,Activity,EKVX,Active
same,Activity,NCI-H460,Active
same,Activity,SF-295,Active
same,Activity,NCI-H322M,Active
same,Activity,HOP-92,Active
same,Activity,KM12,Active
same,Activity,T47D,Active
same,Activity,LOX IMVI,Active
O=C1C[C@H]2O[C@H]([C@@H](O)c3ccccc3)[C@H](O)[C@H]2O1,Activity,NCI-H23,Active
same,Activity,OVCAR-8,Active
same,Activity,M14,Active
same,Activity,SNB-75,Active
same,Activity,NCI-H226,Active
same,Activity,RPMI-8226,Active
same,Activity,MCF7,Active
same,Activity,OVCAR-3,Active
same,Activity,A549,Active
same,Activity,RXF 393,Active
same,Activity,DU-145,Active
same,Activity,786-0,Active
same,Activity,CAKI-1,Active
same,Activity,Hs-578T,Active
same,Activity,ACHN,Active
same,Activity,SW-620,Active
same,Activity,SK-OV-3,Active
same,Activity,COLO 205,Active
same,Activity,MOLT-4,Active
same,Activity,UACC-62,Active
same,Activity,MDA-MB-468,Active
same,Activity,HT-29,Active
same,Activity,SNB-19,Active
same,Activity,SK-MEL-5,Active
same,Activity,OVCAR-4,Active
same,Activity,U-251,Active
same,Activity,HL-60(TB),Active
same,Activity,IGROV-1,Active
same,Activity,HCT-116,Active
same,Activity,HCC 2998,Active
same,Activity,Malme-3M,Active
same,Activity,UO-31,Active
same,Activity,BT-549,Active
same,Activity,SN12C,Active
same,Activity,HOP-62,Active
same,Activity,A498,Active
same,Activity,EKVX,Active
same,Activity,NCI-H460,Active
same,Activity,SF-295,Active
same,Activity,NCI-H322M,Active
same,Activity,HOP-92,Active
same,Activity,KM12,Active
same,Activity,T47D,Active
same,Activity,LOX IMVI,Active
